# Laboratory results: ChEMBL document CHEMBL2429859, “Inhibiting aberrant signal transducer and activator of transcription protein activation with tetrapodal, small molecule Src homology 2 domain binders: promising agents against multiple myeloma” (J Med Chem, 2013)
# The source made the active and inactive calls. The rule behind the calls is not given here.
# Experiments:
# [1] = target: T1, Signal transducer and activator of transcription 5A (Homo sapiens) (UniProt P42229); experiment: Inhibition of GM-CSF-induced Stat5 phosphorylation in serum-starved human U937 cells at 10 to 20 uM incubated for 4 hrs prior to GM-CSF induction measured after 15 mins by phopsho-flow cytometric analysis; type: cell-based; details: U-937
# T1 sequence (whole entry): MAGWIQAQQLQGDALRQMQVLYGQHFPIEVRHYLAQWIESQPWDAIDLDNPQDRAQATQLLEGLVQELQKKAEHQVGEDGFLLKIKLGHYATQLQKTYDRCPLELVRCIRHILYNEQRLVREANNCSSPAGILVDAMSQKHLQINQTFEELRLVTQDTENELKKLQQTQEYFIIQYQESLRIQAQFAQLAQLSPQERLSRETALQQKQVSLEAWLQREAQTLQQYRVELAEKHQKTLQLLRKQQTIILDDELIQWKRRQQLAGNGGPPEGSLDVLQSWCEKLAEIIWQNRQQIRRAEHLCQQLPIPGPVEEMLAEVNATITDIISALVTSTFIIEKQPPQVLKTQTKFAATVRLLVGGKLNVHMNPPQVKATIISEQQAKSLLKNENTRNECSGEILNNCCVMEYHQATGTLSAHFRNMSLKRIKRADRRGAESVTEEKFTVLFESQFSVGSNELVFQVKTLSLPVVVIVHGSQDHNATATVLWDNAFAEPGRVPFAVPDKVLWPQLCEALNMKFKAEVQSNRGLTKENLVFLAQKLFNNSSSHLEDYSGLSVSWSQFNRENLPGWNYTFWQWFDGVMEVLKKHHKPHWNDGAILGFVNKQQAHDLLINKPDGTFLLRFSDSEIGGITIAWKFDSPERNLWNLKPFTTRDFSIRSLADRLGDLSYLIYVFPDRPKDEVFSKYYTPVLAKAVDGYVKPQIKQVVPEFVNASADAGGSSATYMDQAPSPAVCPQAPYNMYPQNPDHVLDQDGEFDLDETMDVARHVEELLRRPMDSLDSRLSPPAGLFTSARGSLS
# In short: (§1)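 Serum-starved U937 cells were pretreated with compound for 4 h, then stimulated 15 min with IL-6 (Stat3), GM-CSF (Stat5) or IFN (Stat1). Phosphorylation of each STAT was quantified by phospho-flow cytometry.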
# [2] = target: T2, Signal transducer and activator of transcription 3 (Homo sapiens, UniProt P40763); experiment: Inhibition of IL-6-induced Stat3 phosphorylation in serum-starved human U937 cells at 10 to 20 uM incubated for 4 hrs prior to IL-6 induction measured after 15 mins by phopsho-flow cytometric analysis; type: cell-based; details: U-937; in short: as §1
# T2 sequence (P40763 whole entry): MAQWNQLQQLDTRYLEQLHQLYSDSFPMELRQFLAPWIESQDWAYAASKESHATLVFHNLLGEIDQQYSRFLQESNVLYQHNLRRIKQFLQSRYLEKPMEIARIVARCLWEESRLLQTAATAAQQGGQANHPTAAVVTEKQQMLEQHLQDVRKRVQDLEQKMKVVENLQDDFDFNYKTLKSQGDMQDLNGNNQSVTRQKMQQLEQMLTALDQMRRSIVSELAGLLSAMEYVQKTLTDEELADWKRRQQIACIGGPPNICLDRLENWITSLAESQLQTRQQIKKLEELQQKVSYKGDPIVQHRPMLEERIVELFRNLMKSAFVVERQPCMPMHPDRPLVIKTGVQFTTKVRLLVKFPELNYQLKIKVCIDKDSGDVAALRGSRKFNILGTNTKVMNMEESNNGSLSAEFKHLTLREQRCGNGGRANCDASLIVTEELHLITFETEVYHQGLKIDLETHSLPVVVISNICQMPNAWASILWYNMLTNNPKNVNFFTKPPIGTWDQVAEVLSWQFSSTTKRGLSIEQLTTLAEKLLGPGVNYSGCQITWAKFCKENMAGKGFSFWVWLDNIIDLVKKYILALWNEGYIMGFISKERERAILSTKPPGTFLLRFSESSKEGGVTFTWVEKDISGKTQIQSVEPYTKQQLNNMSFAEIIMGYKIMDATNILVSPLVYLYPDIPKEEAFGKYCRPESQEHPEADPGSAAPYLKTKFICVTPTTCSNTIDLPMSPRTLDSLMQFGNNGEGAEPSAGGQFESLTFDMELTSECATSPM
# RPMI-8226 [3] = experiment: Induction of apoptosis in human RPMI8226 cells assessed as transformation of early apoptotic cells to late apoptotic cells measured at 48 hrs by annexin V/propidium iodide staining-based flow cytometric analysis; type: functional, cell-based
# In short: (§2)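 Apoptosis was measured by flow cytometry of Annexin V and propidium iodide staining. Viable, early apoptotic and late apoptotic cells were scored by quadrant, with time points at 24 and 48 h.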
# RPMI-8226 [4] = experiment: Induction of apoptosis in human RPMI8226 cells assessed as transformation of viable cells to early apoptotic cells measured at 24 hrs by annexin V/propidium iodide staining-based flow cytometric analysis; type: functional, cell-based; in short: as §2
# [5] = target: T2, Signal transducer and activator of transcription 3; experiment: Inhibition of Stat3 in human JJN-3 cells assessed as downregulation of BCL-xL protein expression; type: cell-based
# In short: (§3)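 Treated cells were washed in cold PBS and lysed 30 min on ice in Tris-HCl pH 7.4/NaCl/EDTA/1% NP-40 with PMSF, vanadate and protease inhibitors. Lysates were Bradford-normalized, and 10-30 µg protein was run on 7-10% SDS-PAGE and transferred to PVDF. Blots were blocked in 5% BSA/TBST, probed overnight at 4 °C, then with HRP secondary, and detected by ECL.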
# [6] = target: T2, Signal transducer and activator of transcription 3; experiment: Inhibition of Stat3 in human JJN-3 cells assessed as downregulation of survivin protein expression; type: cell-based; in short: as §3
# [7] = target: T2, Signal transducer and activator of transcription 3; experiment: Inhibition of Stat3-mediated luciferase expression in human XG6 cells after 6 hrs; type: cell-based
# In short: (§4)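 Myeloma cells stably carried a Stat3-driven firefly luciferase reporter (puromycin-selected) and a CMV-driven Renilla luciferase internal control (hygromycin-selected), each selected for 2 weeks. After drug treatment, dual luciferase activity was read as relative luciferase units, firefly/Renilla.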
# [8] = target: T2, Signal transducer and activator of transcription 3; experiment: Inhibition of Stat3-mediated luciferase expression in human 8226 cells after 6 hrs; type: cell-based; in short: as §4
# [9] = target: T2, Signal transducer and activator of transcription 3; experiment: Inhibition of Stat3 phosphorylation in human JJN-3 cells after 6 hrs by Western blot analysis; type: cell-based; in short: as §3
# SK-MM-2 = experiment: Cytotoxicity against human SKMM-2 cells assessed as inhibition of cell viability after 72 hrs by MTT assay; type: functional, cell-based
# In short: (§5)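 Myeloma lines were seeded at 1-3 x 10^4 cells per well onto compound or vehicle, in triplicate, and cultured 72 h at 37 °C in 5% CO2. Viability was measured colorimetrically by MTT assay relative to DMSO control. EC50 was fitted to a standard dose-response curve where applicable.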
# MM1.S = experiment: Cytotoxicity against human MM1S cells assessed as inhibition of cell viability after 72 hrs by MTT assay; type: functional, cell-based; in short: as §5
# XG7 = experiment: Cytotoxicity against human XG7 cells assessed as inhibition of cell viability after 72 hrs by MTT assay; type: functional, cell-based; in short: as §5
# UTMC2 = experiment: Cytotoxicity against human UTMC2 cells assessed as inhibition of cell viability after 72 hrs by MTT assay; type: functional, cell-based; in short: as §5
# RPMI-8226 [10] = experiment: Cytotoxicity against human RPMI8226 cells assessed as inhibition of cell viability after 72 hrs by MTT assay; type: functional, cell-based; in short: as §5
# NCI-H929 = experiment: Cytotoxicity against human NCI-H929 cells assessed as inhibition of cell viability after 72 hrs by MTT assay; type: functional, cell-based; in short: as §5
# OCI-AML2 = experiment: Cytotoxicity against human OCI-AML2 cells assessed as cell viability after 72 hrs by MTS assay; type: functional, cell-based; details: OCI-AML2, 72 h
# In short: (§6)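 Cells were seeded at 1-3 x 10^4 per well into wells already holding compound or vehicle, in triplicate. Incubation was 72 h at 37 °C in 5% CO2. Viability was read by MTS colorimetry relative to DMSO control, and EC50 was fitted to a standard dose-response curve where applicable.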
# [11] = Cytotoxicity against human MDA468 cells assessed as cell viability after 72 hrs by MTS assay; type: functional, cell-based; details: MDA-MB-468, 72 h; in short: as §6
# DU-145 = experiment: Cytotoxicity against human DU145 cells assessed as cell viability after 72 hrs by MTS assay; type: functional, cell-based; details: DU-145, 72 h; in short: as §6
# [12] = target: T2, Signal transducer and activator of transcription 3; experiment: Competitive binding affinity to Stat3 SH2 domain (unknown origin) using 5-FAM-GpYLPQTV-NH2 as probe assessed as phosphopetide complex formation after 30 mins by fluorescence polarization assay
# In short: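 Fluorescence polarization. Recombinant STAT protein was incubated with the 5-FAM-GpYLPQTV-NH2 peptide probe and inhibitor for 30 min. Polarized fluorescence was plotted against inhibitor concentration, and IC50 was obtained by fitting a dose-response curve.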
inhibition [1],inhibition [2],inhibition [5],inhibition [7],inhibition [8],inhibition [9],IC50 [12] [µM],SMILES,Activity (RPMI-8226 [3]),Activity (RPMI-8226 [4]),inhibition [6],inhibition (SK-MM-2),inhibition (MM1.S),inhibition (XG7),inhibition (UTMC2),inhibition (RPMI-8226 [10]),inhibition (NCI-H929),IC50 (OCI-AML2) [µM],IC50 [11] [µM],IC50 (DU-145) [µM]
Active,Active,inactive,Dose-dependent effect,Dose-dependent effect,Dose-dependent effect,2.8,Cc1ccc(S(=O)(=O)N(CC(=O)N(Cc2ccc(C3CCCCC3)cc2)c2ccc(C(=O)O)c(O)c2)Cc2ccccc2C(F)(F)F)cc1,Dose-dependent effect,Dose-dependent effect,inactive,Dose-dependent effect,Dose-dependent effect,Dose-dependent effect,Dose-dependent effect,Dose-dependent effect,Dose-dependent effect,12,11,16
Active,Active,inactive,Dose-dependent effect,Dose-dependent effect,Dose-dependent effect,12.8,O=C(O)c1ccc(N(Cc2ccc(C3CCCCC3)cc2)C(=O)CN(Cc2ccccc2C(F)(F)F)S(=O)(=O)c2c(F)c(F)c(F)c(F)c2F)cc1O,Dose-dependent effect,Dose-dependent effect,inactive,Dose-dependent effect,Dose-dependent effect,Dose-dependent effect,Dose-dependent effect,Dose-dependent effect,Dose-dependent effect,4.6,8.1,14
